Measurements taken from ChEMBL document CHEMBL4673214, “Synthesis and antibacterial bioactivities of cationic deacetyl linezolid amphiphiles” (Eur J Med Chem, 2018).
Values belong to the compound of their own block, whether it stands above or below them.

What was measured:
Enterobacteriaceae [1] = assay: Antibacterial activity against NDM1 producing carbapenem-resistant Enterobacteriaceae clinical isolate 8 assessed as reduction in bacterial growth incubated for 16 to 20 hrs by CLSI-based broth microdilution method; type: functional; settings: time 16-20 hrs
Summary of the method: (§1)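 Clinical isolates tested by broth microdilution in cation-adjusted Mueller-Hinton broth. Cultures grown 4-6 h (~10^8 CFU/mL) were diluted to ~10^6 CFU/mL and mixed 1:1 with compound serial dilutions made from 256 down to 0.5 µg/mL (pre-mixing). Plates held at 37 °C for 16-20 h, then read for growth. Each concentration run in duplicate, whole experiment at least twice.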

Klebsiella pneumoniae [2] = assay: Antibacterial activity against carbapenem-resistant Klebsiella pneumoniae clinical isolate 10 assessed as reduction in bacterial growth incubated for 16 to 20 hrs by CLSI-based broth microdilution method; type: functional; settings: time 16-20 hrs; summary of the method: as §1
Klebsiella pneumoniae [3] = assay: Antibacterial activity against carbapenem-resistant Klebsiella pneumoniae clinical isolate 4 assessed as reduction in bacterial growth incubated for 16 to 20 hrs by CLSI-based broth microdilution method; type: functional; settings: time 16-20 hrs; summary of the method: as §1
Klebsiella pneumoniae [4] = assay: Antibacterial activity against carbapenem-resistant Klebsiella pneumoniae clinical isolate 2 assessed as reduction in bacterial growth incubated for 16 to 20 hrs by CLSI-based broth microdilution method; type: functional; settings: time 16-20 hrs; summary of the method: as §1
Klebsiella pneumoniae [5] = assay: Antibacterial activity against carbapenem-resistant Klebsiella pneumoniae clinical isolate 7 assessed as reduction in bacterial growth incubated for 16 to 20 hrs by CLSI-based broth microdilution method; type: functional; settings: time 16-20 hrs; summary of the method: as §1
Enterobacteriaceae [6] = assay: Antibacterial activity against NDM1 producing carbapenem-resistant Enterobacteriaceae clinical isolate 4 assessed as reduction in bacterial growth incubated for 16 to 20 hrs by CLSI-based broth microdilution method; type: functional; settings: time 16-20 hrs; summary of the method: as §1
Klebsiella pneumoniae [7] = assay: Antibacterial activity against carbapenem-resistant Klebsiella pneumoniae clinical isolate 9 assessed as reduction in bacterial growth incubated for 16 to 20 hrs by CLSI-based broth microdilution method; type: functional; settings: time 16-20 hrs; summary of the method: as §1
Enterobacteriaceae [8] = assay: Antibacterial activity against NDM1 producing carbapenem-resistant Enterobacteriaceae clinical isolate 3 assessed as reduction in bacterial growth incubated for 16 to 20 hrs by CLSI-based broth microdilution method; type: functional; settings: time 16-20 hrs; summary of the method: as §1
Staphylococcus aureus [9] = assay: Antibacterial activity against methicillin-resistant Staphylococcus aureus clinical isolate 2 assessed as reduction in bacterial growth incubated for 16 to 20 hrs by CLSI-based broth microdilution method; type: functional; settings: time 16-20 hrs; summary of the method: as §1
Staphylococcus aureus [10] = assay: Antibacterial activity against methicillin-resistant Staphylococcus aureus clinical isolate 9 assessed as reduction in bacterial growth incubated for 16 to 20 hrs by CLSI-based broth microdilution method; type: functional; settings: time 16-20 hrs; summary of the method: as §1
Staphylococcus aureus [11] = assay: Antibacterial activity against methicillin-resistant Staphylococcus aureus clinical isolate 1 assessed as reduction in bacterial growth incubated for 16 to 20 hrs by CLSI-based broth microdilution method; type: functional; settings: time 16-20 hrs; summary of the method: as §1
Enterobacteriaceae [12] = assay: Antibacterial activity against NDM1 producing carbapenem-resistant Enterobacteriaceae clinical isolate 6 assessed as reduction in bacterial growth incubated for 16 to 20 hrs by CLSI-based broth microdilution method; type: functional; settings: time 16-20 hrs; summary of the method: as §1
Staphylococcus aureus [13] = assay: Antibacterial activity against methicillin-resistant Staphylococcus aureus clinical isolate 5 assessed as reduction in bacterial growth incubated for 16 to 20 hrs by CLSI-based broth microdilution method; type: functional; settings: time 16-20 hrs; summary of the method: as §1
Escherichia coli = assay: Antibacterial activity against Escherichia coli ATCC 25922 assessed as reduction in bacterial growth incubated 16 to 20 hrs by CLSI-based broth microdilution method; type: functional; settings: time 16-20 hrs
Summary of the method: (§2)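 Broth microdilution following CLSI, in cation-adjusted Mueller-Hinton broth. Inoculum from a 4-6 h culture (~10^8 CFU/mL), diluted to ~10^6 CFU/mL. Water stocks were serially diluted in MHB (256 to 0.5 µg/mL) and mixed 1:1 with the inoculum. Plates ran 16-20 h at 37 °C. MIC was read visually. Each concentration was tested in duplicate, and the experiment was repeated at least twice.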

[14] = Solubility of the compound in water at room temperature; type: physicochemical; settings: buffer
Staphylococcus aureus [15] = assay: Antibacterial activity against methicillin-resistant Staphylococcus aureus clinical isolate 7 assessed as reduction in bacterial growth incubated for 16 to 20 hrs by CLSI-based broth microdilution method; type: functional; settings: time 16-20 hrs; summary of the method: as §1
Staphylococcus aureus [16] = assay: Antibacterial activity against methicillin-resistant Staphylococcus aureus clinical isolate 4 assessed as reduction in bacterial growth incubated for 16 to 20 hrs by CLSI-based broth microdilution method; type: functional; settings: time 16-20 hrs; summary of the method: as §1
Enterobacteriaceae [17] = assay: Antibacterial activity against NDM1 producing carbapenem-resistant Enterobacteriaceae clinical isolate 2 assessed as reduction in bacterial growth incubated for 16 to 20 hrs by CLSI-based broth microdilution method; type: functional; settings: time 16-20 hrs; summary of the method: as §1
Enterobacteriaceae [18] = assay: Antibacterial activity against NDM1 producing carbapenem-resistant Enterobacteriaceae clinical isolate 10 assessed as reduction in bacterial growth incubated for 16 to 20 hrs by CLSI-based broth microdilution method; type: functional; settings: time 16-20 hrs; summary of the method: as §1
Salmonella enterica = assay: Antibacterial activity against Salmonella enterica ATCC 8387 assessed as reduction in bacterial growth incubated for 16 to 20 hrs by CLSI-based broth microdilution method; type: functional; settings: time 16-20 hrs; summary of the method: as §2
Enterococcus faecalis = assay: Antibacterial activity against Enterococcus faecalis ATCC 29212 assessed as reduction in bacterial growth incubated 16 to 20 hrs by CLSI-based broth microdilution method; type: functional; settings: time 16-20 hrs; summary of the method: as §2
Klebsiella pneumoniae [19] = assay: Antibacterial activity against carbapenem-resistant Klebsiella pneumoniae clinical isolate 5 assessed as reduction in bacterial growth incubated for 16 to 20 hrs by CLSI-based broth microdilution method; type: functional; settings: time 16-20 hrs; summary of the method: as §1
Enterobacteriaceae [20] = assay: Antibacterial activity against NDM1 producing carbapenem-resistant Enterobacteriaceae clinical isolate 5 assessed as reduction in bacterial growth incubated for 16 to 20 hrs by CLSI-based broth microdilution method; type: functional; settings: time 16-20 hrs; summary of the method: as §1
Staphylococcus aureus [21] = assay: Antibacterial activity against methicillin-resistant Staphylococcus aureus clinical isolate 3 assessed as reduction in bacterial growth incubated for 16 to 20 hrs by CLSI-based broth microdilution method; type: functional; settings: time 16-20 hrs; summary of the method: as §1
Staphylococcus aureus [22] = assay: Antibacterial activity against Staphylococcus aureus ATCC 29213 assessed as reduction in bacterial growth incubated for 16 to 20 hrs by CLSI-based broth microdilution method; type: functional; settings: time 16-20 hrs; summary of the method: as §2
Staphylococcus aureus [23] = assay: Antibacterial activity against methicillin-resistant Staphylococcus aureus clinical isolate 8 assessed as reduction in bacterial growth incubated for 16 to 20 hrs by CLSI-based broth microdilution method; type: functional; settings: time 16-20 hrs; summary of the method: as §1
Klebsiella pneumoniae [24] = assay: Antibacterial activity against carbapenem-resistant Klebsiella pneumoniae clinical isolate 6 assessed as reduction in bacterial growth incubated for 16 to 20 hrs by CLSI-based broth microdilution method; type: functional; settings: time 16-20 hrs; summary of the method: as §1
Enterobacteriaceae [25] = assay: Antibacterial activity against NDM1 producing carbapenem-resistant Enterobacteriaceae clinical isolate 1 assessed as reduction in bacterial growth incubated for 16 to 20 hrs by CLSI-based broth microdilution method; type: functional; settings: time 16-20 hrs; summary of the method: as §1
Staphylococcus aureus [26] = assay: Antibacterial activity against methicillin-resistant Staphylococcus aureus clinical isolate 10 assessed as reduction in bacterial growth incubated for 16 to 20 hrs by CLSI-based broth microdilution method; type: functional; settings: time 16-20 hrs; summary of the method: as §1
Klebsiella pneumoniae [27] = assay: Antibacterial activity against carbapenem-resistant Klebsiella pneumoniae clinical isolate 1 assessed as reduction in bacterial growth incubated for 16 to 20 hrs by CLSI-based broth microdilution method; type: functional; settings: time 16-20 hrs; summary of the method: as §1
Klebsiella pneumoniae [28] = assay: Antibacterial activity against carbapenem-resistant Klebsiella pneumoniae clinical isolate 8 assessed as reduction in bacterial growth incubated for 16 to 20 hrs by CLSI-based broth microdilution method; type: functional; settings: time 16-20 hrs; summary of the method: as §1
Enterobacteriaceae [29] = assay: Antibacterial activity against NDM1 producing carbapenem-resistant Enterobacteriaceae clinical isolate 7 assessed as reduction in bacterial growth incubated for 16 to 20 hrs by CLSI-based broth microdilution method; type: functional; settings: time 16-20 hrs; summary of the method: as §1
Klebsiella pneumoniae [30] = assay: Antibacterial activity against carbapenem-resistant Klebsiella pneumoniae clinical isolate 3 assessed as reduction in bacterial growth incubated for 16 to 20 hrs by CLSI-based broth microdilution method; type: functional; settings: time 16-20 hrs; summary of the method: as §1
Staphylococcus aureus [31] = assay: Antibacterial activity against methicillin-resistant Staphylococcus aureus clinical isolate 6 assessed as reduction in bacterial growth incubated for 16 to 20 hrs by CLSI-based broth microdilution method; type: functional; settings: time 16-20 hrs; summary of the method: as §1
Enterobacteriaceae [32] = assay: Antibacterial activity against NDM1 producing carbapenem-resistant Enterobacteriaceae clinical isolate 9 assessed as reduction in bacterial growth incubated for 16 to 20 hrs by CLSI-based broth microdilution method; type: functional; settings: time 16-20 hrs; summary of the method: as §1

Compound: CCCCCCCCCCCN(C[C@H]1CN(c2ccc(N3CCOCC3)c(F)c2)C(=O)O1)C(=O)[C@@H](N)CCCN=C(N)N.Cl.Cl.Cl
MIC (Enterobacteriaceae [1]): 16 µg/mL
MIC (Klebsiella pneumoniae [2]): 16 µg/mL
MIC (Klebsiella pneumoniae [3]): 8 µg/mL
MIC (Klebsiella pneumoniae [4]): 16 µg/mL
MIC (Klebsiella pneumoniae [5]): 32 µg/mL
MIC (Enterobacteriaceae [6]): 64 µg/mL
MIC (Klebsiella pneumoniae [7]): 8 µg/mL
MIC (Enterobacteriaceae [8]): 16 µg/mL
MIC (Staphylococcus aureus [9]): 8 µg/mL
MIC (Staphylococcus aureus [10]): 4 µg/mL
MIC (Staphylococcus aureus [11]): 2 µg/mL
MIC (Enterobacteriaceae [12]): 16 µg/mL
MIC (Staphylococcus aureus [13]): 8 µg/mL
MIC (Escherichia coli): 8 µg/mL
solubility [14]: Soluble
MIC (Staphylococcus aureus [15]): 4 µg/mL
MIC (Staphylococcus aureus [16]): 4 µg/mL
MIC (Enterobacteriaceae [17]): > 64 µg/mL
MIC (Enterobacteriaceae [18]): 8 µg/mL
MIC (Salmonella enterica): 8 µg/mL
MIC (Enterococcus faecalis): 8 µg/mL
MIC (Klebsiella pneumoniae [19]): 16 µg/mL
MIC (Enterobacteriaceae [20]): 16 µg/mL
MIC (Staphylococcus aureus [21]): 4 µg/mL
MIC (Staphylococcus aureus [22]): 4 µg/mL
MIC (Staphylococcus aureus [23]): 4 µg/mL
MIC (Klebsiella pneumoniae [24]): 16 µg/mL
MIC (Enterobacteriaceae [25]): > 64 µg/mL
MIC (Staphylococcus aureus [26]): 4 µg/mL
MIC (Klebsiella pneumoniae [27]): 16 µg/mL
MIC (Klebsiella pneumoniae [28]): 8 µg/mL
MIC (Enterobacteriaceae [29]): 16 µg/mL
MIC (Klebsiella pneumoniae [30]): 8 µg/mL
MIC (Staphylococcus aureus [31]): 4 µg/mL
MIC (Enterobacteriaceae [32]): 16 µg/mL

MIC (Escherichia coli): > 128 µg/mL
solubility [14]: Soluble
MIC (Salmonella enterica): > 128 µg/mL
MIC (Enterococcus faecalis): > 128 µg/mL
MIC (Staphylococcus aureus [22]): > 128 µg/mL
Compound: CCCC[N+](C)(C)CC(=O)NC[C@H]1CN(c2ccc(N3CCOCC3)c(F)c2)C(=O)O1.[Cl-]
